The EternaBench riboswitch data

Tested on: MS2 coat protein
Assay: apparent Kd, MS2 coat protein; higher = weaker binding; RNA-MaP array; FMN 200 µM where present
Summary of the method: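 On Illumina sequencing-chip clusters, designs were transcribed by stalled E. coli RNA polymerase and titrated with SNAP-549-labelled MS2 coat protein (0.7 or 1.5 nM, doubling to 3 µM), without and then with constant ligand, in 100 mM Tris-HCl pH 7.5, 80 mM KCl, 4 mM MgCl2, BSA, DTT, yeast tRNA and Tween-20. Apparent Kd is the median of filtered per-cluster curve fits to green signal normalised to red-channel RNA signal and control-cluster median Fmax.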

[1] = designed as: OFF switch for flavin mononucleotide, no ligand
[2] = ligand present: flavin mononucleotide, designed as: OFF switch for flavin mononucleotide
[3] = designed as: ON switch for flavin mononucleotide, no ligand
[4] = ligand present: flavin mononucleotide, designed as: ON switch for flavin mononucleotide

| Sequence | apparent Kd [1] | apparent Kd [2] | apparent Kd [3] | apparent Kd [4] |
| --- | --- | --- | --- | --- |
| GCCCUUUCUGAGGAUAUUAUCUGGUUCGAUUGAUAAGAAGGCAGUACAUGAGGAUCACCCAUGUGGUUCGUUUG | 99.6 nM | 242 nM |  |  |
| UUUCAGUUCACAUGAGGAUCACCCAUGUCGGUUCGCCCGGACAGAAGGCACCCAUGACAAUGCGGUGAGGAUAUGUCAACAAGG |  |  | 143 nM | 19.1 nM |
| GGGUACAUCGGAGGAUAUCAUGUAAAUACAUGAGGAUCACCCAUGUCGAUGGAGACAUCGGAGAUUGAGAAGGCCGAUGUACCA |  |  | 154 nM | 10.1 nM |
| UCCAGGCGAGGAUAUACAAAGAUUUUUUCGUUUUGUCUCGAACAUGAGGAUCACCCAUGUAGAAGGUGCUGCUG | 57.5 nM | 52.9 nM |  |  |
| ACCGUAUGAACAUGAGGAUCACCCAUGUAACCGAUAACGAAUGAGGAUAUCGAUAGCAAAGCUAUCGAGAAGGCAUGGGACGGU |  |  | 224 nM | 43.9 nM |
| CGCAACUCUUCACAUGUCAACAUGAGGAUCACCCAUGUAUUGAGAAGGAGGAAGAAGAGAGAUUCCUAGGAUAUCAGAGUUGCG | 6.75 nM | 6.08 nM |  |  |
| AGGAGAAAUGUAGGAUAUGUAUAUAUAUAUGGGCAAAGCGCAUAUAUAUAUACAGAAGGACAUGAGGAUCACCCAUGUUUCCCU | 11.4 nM | 13.5 nM |  |  |
| GUGUACAGAGGAUAUACUUAUGGAGUUACGAAAGUAACUUCACAUGAGGAUCACCCAUGUAGAAGGCUGUACAC | 27.3 nM | 31 nM |  |  |
| GGAGCCGGCACUGAGGAUAUUCAUAUUAAAACAUGAGGAUCACCCAUGUAGGCCAGAAGGCCUUGGGAGAAGGCAGGUCGACUCG |  |  | 406 nM | 28.9 nM |
| AACUCGUCAGGAUAUGCGCACAGAUAAUACGCUUCGCAAUUGCAGAAGGGACAUGAGGAUCACCCAUGUAAAUA | 30.6 nM | 27 nM |  |  |
| UUUUAGUCAGGAUAUACAUUUUUUUAUUUAUUUAUAAUAUUACAUGAGGAUCACCCAUGUAGAAGGGACAUUUU | 31.8 nM | 26.5 nM |  |  |
| GUAGAGUAGUGAGGAUAUACGAGCUCGAUAGAGCGGCGAUCCAUUAAUACAUGAGGAUCACCCAUGUAGAAGGCACUUCUCUAC | 5.83 nM | 72 nM |  |  |
| GCUGCAUAUGAGAAGGCGAUCAUGAAACAUGAUCGAGGAUAUCAUGUUUACAUGAGGAUCACCCAUGUAUGGGUAUAAUGCAGC |  |  | 492 nM | 14 nM |
| UCAACCAGCGCCGGUUGAACAUGAGGAUCACCCAUGUACUCCAGAAGGCCGCCCAAGAACGGAGUGGAGGAUAUGGAAGUUCUC |  |  | 75.7 nM | 39.9 nM |
| UGAGCGACCACAGGAUAUACUUGGGAAGACCGAGUAGAAGGGUGGAAGAGCGUGCAGUGACAUGAGGAUCACCCAUGUGGUUGU |  |  | 122 nM | 82.2 nM |
| AAAAUCUAUUGAGGAUAUUCAUACACUACAUACGGAGAAGGCAAACAAUCAUGAGGACAUGAGGAUCACCCAUGUUGUGACCAU |  |  | 23.4 nM | 20 nM |
| AUUUGAAUCGUAGGAUAUCGCUUAAAUUUACCACGAGAAGGACGAACAUGAGGAUCACCCAUGUAACAUGGUGUAGAUAAUUUG | 159 nM | 440 nM |  |  |
| GGUUGGCGAGGAUAUACAUGAGGAUCACCCAUGUGGUCCUGCGGUGGUAUCGCCCUUUGUAGAAGGCGCGGGUC | 112 nM | 117 nM |  |  |
| CUCAAACAUGAGGAUCACCCAUGUGUUGUCAUGGGAGGAUAUCCCAGUUCGGUGACGUCGGGAGAAGGCCUAUGUC |  |  | 113 nM | 35.2 nM |
| GGAUGACAUAGUCAUCCUUAACGAACAUGAGGAUCACCCAUGUAGGAUAUGCUACUCAAAGAGUAGCAGAAGGGCGUGUGUCUU | 42.6 nM | 49 nM |  |  |
| GGGUAUAUUACAUGAGGAUCACCCAUGUCAGAAAGGGUAAUCAGAAGGUACUAUUAGAGAAAGAGUAAGGAUAUGAUUAUACCC |  |  | 176 nM | 22.8 nM |
| GAAGCUCUGCAGCGAUUAGCUACAUGAGGAUCACCCAUGUGGGAGGAUAUACGUCGCUCCGCGGAGUAGAAGGCUUACAUGCGG | 9.86 nM | 21.7 nM |  |  |
| UAUUAGUAAGGAUAUCUCGUCAUGGACGUGAGUCCAUGACGAGAGAAGGUACAUGAGGAUCACCCAUGUUCAUU | 15.9 nM | 18.3 nM |  |  |
| GUAGCUAUCGGAGGAUAUUCAUACCGGAAAAGGACAUGAGGAUCACCCAUGUGGUGAAAGCCUUGGGAGAAGGCCGAUAGCUAC |  |  | 484 nM | 191 nM |
| GCGAAUCAGUGAGGAUAUACAUAAAUUAUAACAGUAGAAGGCACAUACCUCAAGACAUGAGGAUCACCCAUGUGACAUAUCGCU | 258 nM | 488 nM |  |  |
| CCGGUUUAGGAGGAUAUAGGAGUCGAUAGACACCUAGAAGGCCUAACAUGAGGAUCACCCAUGUGACCUACCGG | 51.1 nM | 177 nM |  |  |
| GUCUGGCUAGGAUAUACAGAAUCCACGAGUCGGUUGCCCUGACAUGAGGAUCACCCAUGUAGAAGGAGCGAGAA | 17.9 nM | 24.3 nM |  |  |
| CGAAGGGAGUCAGGAUAUGUUCCUUUCAUACGGACAGAAGGGACUCCUUACAUGAGGAUCACCCAUGUAAGGGUAGUCUUCAGG | 60.7 nM | 90.6 nM |  |  |

| Sequence | apparent Kd [1] | apparent Kd [2] | apparent Kd [3] | apparent Kd [4] |
| --- | --- | --- | --- | --- |
| AAUAAUGAUAAGGAUAUCACUAGCCUCGGCUAGUGAGAAGGUAUCACAUGAGGAUCACCCAUGUGUUCCAAUAA | 16.1 nM | 40.3 nM |  |  |
| AUCAGCUCGUCAGGAUAUACGUCACCGCGUCAGCAGUGUGGUAAGAUCACAUGAGGAUCACCCAUGUAGAAGGGACGAGCUGAU | 13.6 nM | 237 nM |  |  |
| AGAUCACAAAUUUGGGAUAGUAGUACAGAAGGCACGGAAGUACAUGAGGAUCACCCAUGUGUGGGUGAGGAUAUGUACUCACUA |  |  | 217 nM | 14 nM |
| UCGCUGCGAGGAUAUACGUUUGCGCGCUUUCGUUUGCGCGUACAUGAGGAUCACCCAUGUAGAAGGCGCGCCGC | 15.9 nM | 15.9 nM |  |  |
| CUAGCGAGUGAGAAGGCCAGCUUUUAUACAUGAGGAUCACCCAUGUAGCCCUAAAGGGUAUGCAUGGAGGAUAUCACGAGCCUG |  |  | 11.7 nM | 7.03 nM |
| UUAUGUUAUGUAGGAUAUCACUUUAAUUGAUUAAUAUAUGAAUAUAGAAUUUGAGAAGGACAUUUACAUGAGGAUCACCCAUGU | 12.3 nM | 8.5 nM |  |  |
| AAGCUGGUAGGAUAUACUAGGGCGAUUAAUACGCCGAUAGUACAUGAGGAUCACCCAUGUAGAAGGGCCAGAAA | 27.5 nM | 22.1 nM |  |  |
| CUAUACAUAUCAGGAUAUCAUCGAGUGGAUUAACACAGUGAUUACAUGAGGAUCACCCAUGUGCUUGAGAAGGGAUUACUAUUU | 14.6 nM | 12.9 nM |  |  |
| GUGGUCAGACAUGAGGAUCACCCAUGUGGAAUAAAUAACGUCAAGGAUAUUCAAUAUAGGAUAUAGAAGAAGGUGAGAUUGGUG |  |  | 153 nM | 177 nM |
| GUCAGCUCGUGAGGAUAUACAACAAUGCUUCGGCAGUGUAUUAAGAUCACAUGAGGAUCACCCAUGUAGAAGGCACGAGCUGAU | 7.66 nM | 73.7 nM |  |  |
| AGAAAACAUGAGGAUCACCCAUGUCAGGAUAUCUCCAAGGCUUAACAUCCAGCCCUGCAGAGAAGGGACGGGUG | 87.9 nM | 225 nM |  |  |
| UAGCUUGACGCAGGAUAUCCAGGGCUGAGAUGAGGAGAAGGGCGCCAAACAUGAGGAUCACCCAUGUAUUAUGCAGGGUCCUCA | 336 nM | 315 nM |  |  |
| GUCAGCUCGUCAGGAUAUACAACACUGCUUCGGCAGUGUAUUAAGAUCACAUGAGGAUCACCCAUGUAGAAGGCACGAGCUGAU | 7.39 nM | 7.56 nM |  |  |
| GUGUAGAUAGGAUAUACAUGAGUCUAGCGAAGCUAGAUUCUACAUGAGGAUCACCCAUGUAGAAGGGUCUACAC | 15.9 nM | 18.5 nM |  |  |
| GUGACCCAUUAACAGUUACCACAUGAGGAUCACCCAUGUGCGAAGGAUAUAGACUGCUAUGCGUGCUAGAAGGUCGCGCGUGGC | 6.32 nM | 6.63 nM |  |  |
| CCACUGUCAGGAUAUCGUGCAUAAACGUUUACAUUUAUGUGCGAGAAGGGACAUGAGGAUCACCCAUGUAAACG | 314 nM | 515 nM |  |  |
| UGUCGGAGCAGAGGAUAUACAUGAGGAUCACCCAUGUAAUAAGAUCAAGCCUGGAAACAGGCAAUGUAGAAGGCUGCUCCGACA | 34 nM | 422 nM |  |  |
| UGAUCUAGCGGAGGAUAUACAUGAGGAUCACCCAUGUAGAUAUCAUGACCGUAGUCGUGUAUCGUGUAGAAGGCCGCUAGAUCU | 12.7 nM | 24 nM |  |  |
| UUUGGGUGGCUGGAGGAUAUCCUGGUUGUUACAUGAGGAUCACCCAUGUGCCGCGCGGUUCGCGAGGAGAAGGCUGGCGGCCGUU |  |  | 147 nM | 33.6 nM |
| CAGUCUACAGGAUAUACAUGAGGAUCACCCAUGUGUAUUCACUUUCAGUAGUCUUUAUGUAGAAGGGUAGACUG | 15.9 nM | 26.7 nM |  |  |
| CGUUGGUUAGGAUAUGCCCUCCUGGUGGGAAGGCCGGGUGGGUAGAAGGGACAUGAGGAUCACCCAUGUAUGGA | 72.3 nM | 26.8 nM |  |  |
| GUAGAGUAGUGAGGAUAUACGAGUUCGAUAGAACGGCGAUCCAAUAAUACAUGAGGAUCACCCAUGUAGAAGGCACUUCUCUAC | 9.33 nM | 112 nM |  |  |
| UACAAUCUAUCUGAGGAUAUCAUGAAAAAAACAUGAGGAUCACCCAUGUGCAGGAAAACUGCAUAUGAGAAGGCAGAUAGAUUGA |  |  | 873 nM | 26.9 nM |
| CCAGCAACAUGAGGAUCACCCAUGUAGGAUAUCGCUAUUGUAAUCAUGAAACAUGAUUACAAUAGCGAGAAGGACAUAUGCUGG | 6.31 nM | 10.1 nM |  |  |
| GAAUGCAGAGGAUAUACGGGACAGCAUCGAAAGAUGCUGAAACAUGAGGAUCACCCAUGUAGAAGGCUGCAGAA | 73.2 nM | 154 nM |  |  |
| GACUAGGCAGGAUAUACAUGAGGAUCACCCAUGUGUCUGCGUUGGGCACGUGAACACCGUAGAAGGGCCUUGAC | 15.8 nM | 35 nM |  |  |
| AAAAGGCUAGGAUAUACCAGUGGGUGUAAGAACUCAAAGUUACAUGAGGAUCACCCAUGUAGAAGGAGUAAAAU | 17.1 nM | 40 nM |  |  |
